Data set [1] in a line: Stability in human serum at 37 degC after 90 mins. Type of data set: ADME, cell-free. The settings on record: read-out: Stability. The method in brief: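 PBS-formulated 18F-labeled compound (20 µL, 250 MBq/mL) is added to 200 µL human serum and incubated at 37 °C for up to 90 min. The percentage of intact radioligand is reported.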
The nature of data set [2]: Lipophilicity, log D at pH 7.4. Conditions: buffer. Type of data set: physicochemical. The method in brief: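 Shake-flask partition of about 25 kBq 18F-labeled compound between 1-octanol and PBS pH 7.4, mixed 3 min at room temperature and centrifuged. Triplicate 100 µL samples of each phase are gamma-counted. log D7.4 = log(cpm octanol/cpm buffer), from 2–3 independent experiments in triplicate, mean ± SD.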

In data set [3] the target is T1, D(2) dopamine receptor (Homo sapiens, UniProt P14416). Put plainly: Displacement of [3H]spiperone from cloned human dopamine D2S receptor expressed in CHO cells. The data set is classed as cell-based.
T1 sequence (P14416 whole entry): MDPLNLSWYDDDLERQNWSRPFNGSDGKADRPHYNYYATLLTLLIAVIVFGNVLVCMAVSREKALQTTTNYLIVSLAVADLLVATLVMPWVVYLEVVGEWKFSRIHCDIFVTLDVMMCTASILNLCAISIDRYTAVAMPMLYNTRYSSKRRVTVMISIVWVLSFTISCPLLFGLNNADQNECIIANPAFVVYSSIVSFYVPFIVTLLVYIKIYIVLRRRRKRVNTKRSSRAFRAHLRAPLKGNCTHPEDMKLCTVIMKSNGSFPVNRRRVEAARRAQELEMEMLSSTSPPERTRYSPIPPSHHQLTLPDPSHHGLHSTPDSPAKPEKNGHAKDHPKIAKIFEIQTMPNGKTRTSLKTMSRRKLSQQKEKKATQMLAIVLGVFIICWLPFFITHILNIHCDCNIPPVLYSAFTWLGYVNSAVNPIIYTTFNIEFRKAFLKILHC
The nature of data set [4]: Displacement of [3H]spiperone from cloned human dopamine D4.4 receptor expressed in CHO cells. Type of data set: cell-based.
For data set [5], the species on record is Homo sapiens. Put plainly: Selectivity for human dopamine D4.4 receptor over human dopamine D3 receptor.
Data set [6] addresses T1, D(2) dopamine receptor. Put plainly: Displacement of [3H]spiperone from cloned human dopamine D2L receptor expressed in CHO cells. Type of data set: cell-based.
Data set [7] deals with D(3) dopamine receptor (Homo sapiens, UniProt P35462). Kind of data set: Displacement of [3H]spiperone from cloned human dopamine D3 receptor expressed in CHO cells. Type of data set: cell-based.
Chain of D(3) dopamine receptor (P35462 whole entry): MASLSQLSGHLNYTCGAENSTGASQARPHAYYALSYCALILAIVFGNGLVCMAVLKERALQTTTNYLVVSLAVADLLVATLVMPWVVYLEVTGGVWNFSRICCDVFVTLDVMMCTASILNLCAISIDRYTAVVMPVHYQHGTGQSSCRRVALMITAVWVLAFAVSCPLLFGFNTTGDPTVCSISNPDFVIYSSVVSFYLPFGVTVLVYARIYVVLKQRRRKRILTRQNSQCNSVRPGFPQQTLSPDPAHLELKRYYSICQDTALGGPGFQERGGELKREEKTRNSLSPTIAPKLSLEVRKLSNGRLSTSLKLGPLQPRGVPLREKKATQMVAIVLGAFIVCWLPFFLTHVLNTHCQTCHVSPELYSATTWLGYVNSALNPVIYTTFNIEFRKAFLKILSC
For data set [8], the species on record is Homo sapiens. Put plainly: Selectivity for human dopamine D4.4 receptor over human dopamine D2S receptor.
Data set [9] concerns the target 5-hydroxytryptamine receptor 2A (Sus scrofa, UniProt P50129). Kind of data set: Displacement of [3H]ketanserin from 5HT2 receptor in pig cortical membranes. The data set is classed as cell membranes. The method in brief:
(§1)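 Competition binding on porcine cortical membranes. Radioligands, each at 0.5 nM final: [3H]8-OH-DPAT for 5-HT1A, [3H]ketanserin for 5-HT2, [3H]prazosin for α1.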

Data set [10] concerns the target D(1A) dopamine receptor (Sus scrofa, UniProt P50130). Put plainly: Displacement of [3H][…] from dopamine D1 receptor in pig striatal membrane. Type of data set: cell membranes, Striatum.
Data set [11] is described as follows: Displacement of [3H]prazosin from adrenergic alpha1 receptor in pig cortical membranes. The data set is classed as cell membranes, Sus scrofa. The method in brief:
as §1

The species named for data set [12] is Homo sapiens. Put plainly: Selectivity for human dopamine D4.4 receptor over human dopamine D2L receptor.
Data set [13] can be described thus: Displacement of [3H]8-OH-DPAT from 5HT1A receptor in pig cortical membranes. The data set is classed as cell membranes, Sus scrofa. The method in brief: as §1
Data set [14] can be described thus: Agonist activity at rat dopamine D4.2 receptor expressed in CHO10001A cells assessed as incorporation of [3H]thymidine. Type of data set: functional, cell-based.
Data set [15] is described as follows: Agonist activity at rat dopamine D4.2 receptor expressed in CHO10001A cells assessed as incorporation of [3H]thymidine relative to quinpirole. Type of data set: functional.
Data set [16] has as its target T2, D(4) dopamine receptor (Rattus norvegicus) (UniProt P30729).
T2 sequence (whole entry): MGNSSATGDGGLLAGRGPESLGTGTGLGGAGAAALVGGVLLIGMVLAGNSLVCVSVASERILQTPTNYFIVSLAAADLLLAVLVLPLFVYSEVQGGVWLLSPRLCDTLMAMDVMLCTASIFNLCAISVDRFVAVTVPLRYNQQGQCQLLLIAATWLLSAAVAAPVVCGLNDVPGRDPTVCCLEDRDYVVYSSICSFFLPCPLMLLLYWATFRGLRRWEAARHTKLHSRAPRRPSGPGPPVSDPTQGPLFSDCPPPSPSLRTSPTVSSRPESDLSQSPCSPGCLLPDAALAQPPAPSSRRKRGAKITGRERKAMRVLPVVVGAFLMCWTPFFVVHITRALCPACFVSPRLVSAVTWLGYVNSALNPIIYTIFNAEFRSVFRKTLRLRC
Put plainly: Displacement of 2-[4-(2-(2-[18F]fluoroethoxy)phenyl)piperazin-1-ylmethyl]pyrazolo[1,5-alpha]pyridine from dopamine D4 receptor in Sprague-Dawley rat brain. The method in brief:
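In vitro autoradiography on 20 µm coronal brain cryosections from female Sprague–Dawley rats. Sections are preincubated 2 × 5 min, then incubated 60 min at room temperature with 110 kBq/mL [18F] radioligand, ± competitor (1 µM). Buffer: Tris-HCl, NaCl, EDTA, MgCl2 pH 7.4, with 0.5 µM DTG and 0.1 µM pindolol. Sections are washed cold, imaged by real-time autoradiography, and ROI intensities (cpm/mm2) are defined by HE counterstaining.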

The structures appear in SMILES notation.

Chain of D(1A) dopamine receptor (P50130 whole entry): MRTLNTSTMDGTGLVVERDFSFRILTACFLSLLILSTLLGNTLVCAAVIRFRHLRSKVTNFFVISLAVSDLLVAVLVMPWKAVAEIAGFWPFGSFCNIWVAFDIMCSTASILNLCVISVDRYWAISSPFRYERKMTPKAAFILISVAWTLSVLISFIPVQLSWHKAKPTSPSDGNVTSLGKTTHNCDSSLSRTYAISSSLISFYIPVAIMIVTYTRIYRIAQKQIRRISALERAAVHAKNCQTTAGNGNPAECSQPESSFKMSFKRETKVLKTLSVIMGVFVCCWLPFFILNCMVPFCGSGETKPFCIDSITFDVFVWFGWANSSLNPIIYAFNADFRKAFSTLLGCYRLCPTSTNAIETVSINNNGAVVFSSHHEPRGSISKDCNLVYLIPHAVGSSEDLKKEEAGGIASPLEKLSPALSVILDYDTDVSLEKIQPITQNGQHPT
Chain of 5-hydroxytryptamine receptor 2A (P50129 whole entry): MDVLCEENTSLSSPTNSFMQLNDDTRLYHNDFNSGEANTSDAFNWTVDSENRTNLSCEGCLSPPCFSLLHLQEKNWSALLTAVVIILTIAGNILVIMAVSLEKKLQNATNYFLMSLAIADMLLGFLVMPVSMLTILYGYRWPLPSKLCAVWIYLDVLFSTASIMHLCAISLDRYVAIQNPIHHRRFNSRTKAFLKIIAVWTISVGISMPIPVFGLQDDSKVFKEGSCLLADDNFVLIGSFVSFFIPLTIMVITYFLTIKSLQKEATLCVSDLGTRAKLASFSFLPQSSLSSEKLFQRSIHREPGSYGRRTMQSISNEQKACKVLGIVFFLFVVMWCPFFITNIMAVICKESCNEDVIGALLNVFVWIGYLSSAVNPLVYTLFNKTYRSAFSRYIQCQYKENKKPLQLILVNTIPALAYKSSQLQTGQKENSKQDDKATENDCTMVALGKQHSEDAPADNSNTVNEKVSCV

In the case of `[18F]CCOc1ccc(N2CCN(Cc3cc4ccccn4n3)CC2)cc1`, the remaining at 1.5 h in data set [1] was above 99%. The compound further displayed a logD in data set [2] of 1.99.
As for `Fc1cccc(N2CCN(Cc3cnn4ccccc34)CC2)n1`, the Ki in [3] stood at 0.22 µM; in [4], 0.0088 µM; in data set [6] it was 0.33 µM; in [7] it was 0.59 µM; in data set [9], 5.4 µM; in data set [10], 7.3 µM. Also, the results for the Ki in data set [11] and in data set [13] were 0.087 µM and 0.29 µM, respectively. For the same compound, the Ratio Ki worked out at 67 in data set [5], 25 in data set [8] and 38 in data set [12].
Regarding `FCCOc1ccccc1N1CCN(Cc2cnn3ccccc23)CC1`, the Ki worked out at 0.18 µM in data set [3]; 0.0016 µM in [4]; 0.15 µM in [6]; 0.32 µM in data set [7]; 2.9 µM in data set [9]; 2.5 µM in [10]. The inhibitory constant (Ki) in [11] was determined as 0.0054 µM; in [13], 0.12 µM. For the same compound, in [14], the EC50 amounted to 0.001 µM. For the same compound, the Efficacy in data set [15] came to 71%.
In the case of `Clc1ccc(N2CCN(Cc3cnn4ccccc34)CC2)cc1` [FAUC 113], the results for the Ki in data set [4], in [11] and in [13] were 0.0058 µM, 0.24 µM and 1.4 µM, respectively. In [15], the Efficacy turned out to be 26%.
Turning to `Brc1cccc(N2CCN(Cc3cc4ccccn4n3)CC2)n1`, the Ki in data set [3] worked out at 0.55 µM; in data set [4] it was 0.0079 µM; in [6], 0.88 µM; in data set [7], 0.93 µM; in [9], 4.4 µM; in data set [10] it was 18 µM. Also, the values for the inhibitory constant (Ki) in [11] and in data set [13] were 0.24 µM and 0.36 µM, respectively.
For the compound `FCCOc1ccc(N2CCN(Cc3cc4ccccn4n3)CC2)cc1`, the Ki came to 50 µM in [3]; 0.013 µM in data set [4]; 30 µM in data set [6]; 15 µM in data set [7]; 5.5 µM in [9]; 29 µM in data set [10]. The Ki in data set [11] worked out at 4.1 µM; in [13] it was 1.4 µM. The values for the Ratio Ki in data set [5], in data set [8] and in [12] were 1150, 3850 and 2310, respectively. The EC50 in [14] came out at 0.0091 µM. The Efficacy in data set [15] was -37%.
For `Brc1cccc(N2CCN(Cc3cnn4ccccc34)CC2)n1`, the Ki was found to be 0.15 µM in data set [3]; 0.0026 µM in data set [4]; 0.21 µM in [6]; 0.41 µM in data set [7]; 1.2 µM in data set [9]; 3.9 µM in data set [10]. Further, the Ki in [11] stood at 0.021 µM; in data set [13], 0.12 µM.
In the case of `FCCOc1ccc(N2CCN(Cc3cnn4ccccc34)CC2)cc1`, the Ki worked out at 79 µM in data set [3]; 0.028 µM in data set [4]; 66 µM in [6]; 8.7 µM in [7]; 14 µM in data set [9]; 33 µM in [10]. Moreover, the Ki in data set [11] stood at 4.5 µM; in data set [13], 13 µM. The Ratio Ki in data set [5] is 311; in data set [8], 2820; in data set [12], 2360. Also, in data set [14], the EC50 is 0.018 µM. For the same compound, in [15], the Efficacy is on record as -41%.
On to `[18F]CCOc1ccc(N2CCN(Cc3cnn4ccccc34)CC2)cc1`, for which the remaining at 1.5 h in data set [1] was above 96%. The compound further had a logD in data set [2] of 2.12.
In data set [16], `CCc1cc(Cl)c(OC)c(C(=O)NC[C@@H]2CCCN2CC)c1O` showed an Activity of 65%.
In data set [2], `[18F]CCOc1ccccc1N1CCN(Cc2cnn3ccccc23)CC1` registered a logD of 2.15.
Take `[18F]c1cccc(N2CCN(Cc3cnn4ccccc34)CC2)n1`: the remaining at 1.5 h in [1] was above 98%. The logD in [2] turned out to be 1.98.
As for `Oc1ccccc1N1CCN(Cc2cnn3ccccc23)CC1`, the Ki amounted to 4.7 µM in data set [3]; 0.044 µM in data set [4]; 4.5 µM in data set [6]; 2.2 µM in data set [7]; 1.5 µM in data set [9]; 2.8 µM in [10]. Besides, the Ki stood at 0.026 µM in data set [11] and 0.68 µM in data set [13].
Turning to `CCCN1CCC[C@@H]2Cc3n[nH]cc3C[C@H]21` [QUINPIROLE], in data set [14], the EC50 came out at 0.0071 µM.
On to `Oc1ccc(N2CCN(Cc3cnn4ccccc34)CC2)cc1`, for which the Ki is 87 µM in data set [3]; 0.02 µM in [4]; 6.1 µM in [6]; 3.4 µM in data set [7]; 24.7 µM in [9]; 9.9 µM in data set [10]. The Ki in data set [11] worked out at 0.082 µM; in data set [13], 12 µM.
Consider `Fc1cccc(N2CCN(Cc3cc4ccccn4n3)CC2)n1`, for which the Ki amounted to 1.7 µM in data set [3]; 0.024 µM in data set [4]; 3.4 µM in data set [6]; 3.4 µM in [7]; 9.7 µM in data set [9]; 30 µM in data set [10]. Also, the Ki was 0.91 µM in [11] and 1.2 µM in data set [13]. The Ratio Ki came out at 142 in data set [5], 71 in data set [8] and 142 in data set [12].
`FCCOc1ccccc1N1CCN(Cc2cc3ccccn3n2)CC1`: the inhibitory constant (Ki) in [3] came out at 0.079 µM; in [4], 0.0013 µM; in [6], 0.046 µM; in data set [7], 0.94 µM; in [9], 13 µM; in [10] it was 4.8 µM. The figures for the Ki in [11] and in data set [13] were 0.04 µM and 5.7 µM, respectively. For the same compound, the Ratio Ki in data set [5] was 723; in data set [8], 61; in [12], 35. Besides, the EC50 in [14] worked out at 0.0008 µM. Further, the Efficacy in [15] is reported as 49%.
As to `Clc1ccc(N2CCN(Cc3cc4ccccn4n3)CC2)cc1`, the results for the Ki in [4], in [11] and in [13] were 0.0022 µM, 0.27 µM and 1.7 µM, respectively. Moreover, the figures for the Ratio Ki in data set [5], in data set [8] and in data set [12] were 2410, 2860 and 1550, respectively. In [16], this compound showed an Activity of 78%. Further, in [15], the Efficacy is on record as below 3%.
In the case of `[18F]c1cccc(N2CCN(Cc3cc4ccccn4n3)CC2)n1`, in data set [1], the remaining at 1.5 h is above 99%. The compound also had a logD in [2] of 1.78.

The record behind these values is ChEMBL document CHEMBL1143102, “Synthesis, radiofluorination, and in vitro evaluation of pyrazolo[1,5-a]pyridine-based dopamine D4 receptor ligands: discovery of an inverse agonist radioligand for PET” (J Med Chem, 2008).
